Reference: ChEMBL document CHEMBL1141177, “The novel L- and D-amino acid derivatives of hydroxyurea and hydantoins: synthesis, X-ray crystal structure study, and cytostatic and antiviral activity evaluations” (J Med Chem, 2005)
In brackets after ≈: the same amount, converted by molar mass.

Legend:
MCF7 = assay: Inhibition of breast carcinoma cell line (MCF-7) growth; assay type: functional, cell-based; conditions: Homo sapiens
Outline: (§1)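 Monolayers in DMEM with 10% FBS, 2 mM L-glutamine, penicillin/streptomycin, 37 °C, 5% CO2. Cells seeded on day 0, then compounds added in 5- and 10-fold dilutions (10^-8–10^-4 M) for 72 h. MTT read-out at 570 nm. Percent growth calculated relative to time-zero and untreated OD. Quadruplicates in three experiments; IC50 by linear interpolation, highest concentration reported as ">" when not reached.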

L1210 = assay: Inhibition of murine leukemia cells (L1210) growth; assay type: functional, cell-based; conditions: Mus musculus
WI-38 = assay: Inhibition of normal human fibroblast cell line (WI 38) growth; assay type: functional, cell-based; outline: as §1
MIA PaCa-2 = assay: Inhibition of pancreatic carcinoma cell line (MiaPaCa-2) growth; assay type: functional, cell-based; conditions: Homo sapiens; outline: as §1
HEp-2 = assay: Inhibition of laryngeal carcinoma cell line (Hep-2) growth; assay type: functional, cell-based; conditions: Homo sapiens; outline: as §1
MOLT-4 = assay: Inhibition of human T-lymphocyte cell line (Molt4/C8) growth; assay type: functional, cell-based
SW-620 = assay: Inhibition of colon carcinoma cell line (SW 620) growth; assay type: functional, cell-based; conditions: Homo sapiens; outline: as §1
HeLa = assay: Inhibition of cervical carcinoma cell line (HeLa) growth; assay type: functional, cell-based; conditions: Homo sapiens; outline: as §1
HEL [1] = assay: Minimum cytotoxic concentration of compound that causes alteration of cell morphology in human embryonic lung cells; assay type: functional
Outline: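 Human embryonic lung (HEL) cells were examined microscopically. MCC is the minimum concentration that causes a detectable alteration of cell morphology.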

[2] = Effective concentration required to reduce plaque formation by AD-169 strain of CMV virus in Human embryonic lung cells; assay type: functional, cell-based
Outline: (§2)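 Plaque reduction assay in human embryonic lung (HEL) cell cultures, virus input 100 plaque forming units. Viruses: CMV strains AD-169 and Davis, VZV TK+ strain OKA and TK− strain 07/1. EC50 is the concentration that reduces virus plaque formation by 50%.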

[3] = Effective concentration required to reduce plaque formation by Davis strain of CMV virus in Human embryonic lung cells; assay type: functional, cell-based; outline: as §2
HEL [4] = assay: Cytotoxic concentration to reduce the 50% cell growth of human embryonic lung cells; assay type: functional
Human alphaherpesvirus 3 [5] = assay: Effective concentration of compound required to reduce plaque formation by OKA strain of thymidine kinase positive VZ virus TK+ in human embryonic lung cells; assay type: functional, organism-based; conditions: Human alphaherpesvirus 3, lung
Human alphaherpesvirus 3 [6] = assay: Reduction of plaque formation by VZV07/1 strain of thymidine kinase(TK-) deficient VZ virus in human embryonic lung cells; assay type: functional, organism-based; conditions: Human alphaherpesvirus 3, lung
[7] = Homo sapiens, HEL, read-out: CC50

With `O=C(NO)NC(Cc1ccccc1)C(=O)NC1CCCCC1` (centres undefined) the IC50 (MCF7) was ≥ 100 µM, the IC50 (L1210) was 18 µM and the IC50 (WI-38) was > 100 µM. For the same compound, the IC50 (MIA PaCa-2) was 30.6 µM, the IC50 (HEp-2) was 94.2 µM and the IC50 (MOLT-4) was 19 µM. It also gave an IC50 (SW-620) of 100 µM and an IC50 (HeLa) of 58 µM.
In the case of `CCC(C)C(NC(=O)NO)C(=O)NC1CCCC1` (centres undefined), the IC50 (MOLT-4) is reported as > 100 µM.
For `CCC(C)C1NC(=O)N(Cc2ccccc2)C1=O` (centres undefined), the IC50 (MOLT-4) was > 200 µM.
In the case of `O=C(C(Cc1ccccc1)NC(=O)n1nnc2ccccc21)N1CCCC1` (centres undefined), the IC50 (MCF7) is reported as ≥ 100 µM, the IC50 (L1210) is reported as 133 µM and the MCC (HEL [1]) is reported as > 200 µg/mL. For the same compound, the IC50 (WI-38) was > 100 µM, the IC50 (MIA PaCa-2) was > 100 µM and the EC50 [2] was > 200 µg/mL. The IC50 (HEp-2) was ≥ 100 µM, the IC50 (MOLT-4) was 123 µM and the EC50 [3] was > 200 µg/mL. The CC50 (HEL [4]; [7]) was 148 µg/mL (≈ 406 µM), the IC50 (SW-620) was > 100 µM and the EC50 (Human alphaherpesvirus 3 [5]) was 117 µg/mL (≈ 322 µM). For the same compound, the EC50 (Human alphaherpesvirus 3 [6]) was 106 µg/mL (≈ 292 µM) and the IC50 (HeLa) was > 100 µM.
For `CC(C)C1NC(=O)N(C2CCCCC2)C1=O` (centres undefined), the IC50 (MCF7) was > 100 µM, the IC50 (L1210) was > 200 µM and the MCC (HEL [1]) was ≥ 100 µg/mL. The IC50 (WI-38) was > 100 µM, the IC50 (MIA PaCa-2) was > 100 µM and the EC50 [2] was 45 µg/mL (≈ 201 µM). The IC50 (HEp-2) was 100 µM, the IC50 (MOLT-4) was > 200 µM and the EC50 [3] was 41 µg/mL (≈ 183 µM). For the same compound, the CC50 (HEL [4]; [7]) was > 50 µg/mL, the IC50 (SW-620) was > 100 µM and the EC50 (Human alphaherpesvirus 3 [5]) was 45 µg/mL (≈ 201 µM). The EC50 (Human alphaherpesvirus 3 [6]) was 29 µg/mL (≈ 129 µM) and the IC50 (HeLa) was > 100 µM.
In the case of `CCC(C)C(NC(=O)NO)C(=O)NCc1ccccc1` (centres undefined), the IC50 (MOLT-4) is reported as 126 µM.
For `O=C(NO)NC(C(=O)N1CCCCC1)c1ccccc1` (centres undefined), the IC50 (MCF7) was > 100 µM, the IC50 (L1210) was 80 µM and the IC50 (WI-38) was 6.7 µM. The IC50 (MIA PaCa-2) was > 100 µM, the IC50 (HEp-2) was > 100 µM and the IC50 (MOLT-4) was 125 µM. The IC50 (SW-620) was > 100 µM and the IC50 (HeLa) was > 100 µM.
In the case of `CCC(C)C1NC(=O)N(C2CCCC2)C1=O` (centres undefined), the IC50 (MOLT-4) is reported as > 200 µM.
For `CCC(C)C(NC(=O)NO)C(=O)NC1CCCCC1` (centres undefined), the IC50 (MCF7) was > 100 µM, the IC50 (L1210) was 89 µM and the IC50 (WI-38) was > 100 µM. For the same compound, the IC50 (MIA PaCa-2) was > 100 µM, the IC50 (HEp-2) was > 100 µM and the IC50 (MOLT-4) was 150 µM. The IC50 (SW-620) was > 100 µM and the IC50 (HeLa) was > 100 µM.
For `Nc1nc2c(ncn2COCCO)c(=O)[nH]1` [ACYCLOVIR], the MCC (HEL [1]) was > 400 µg/mL, the CC50 (HEL [4]) was 200 µg/mL (≈ 888 µM) and the CC50 (HEL [4]; [7]) was 200 µg/mL (≈ 888 µM).
